From ChEMBL document CHEMBL5357066, “Development of Novel Membrane Disrupting Lipoguanidine Compounds Sensitizing Gram-Negative Bacteria to Antibiotics” (ACS Med Chem Lett, 2024)
Values after ≈ are worked out from the molar mass of the structure shown.

Tests used:
Pseudomonas aeruginosa [1] = test: Synergistic antibacterial activity against Pseudomonas aeruginosa NCTC 13437 assessed as bacterial growth inhibition incubated for overnight in presence of PBMN by microbroth dilution method relative to control; type: functional
Outline: (§1)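 Adapted broth microdilution in TSB. The test compound was in a 2-fold dilution series, with PMBN added at a fixed 30 µg/mL. Bacteria at OD 0.02 were added, and plates were incubated overnight at 37 °C. Growth/no growth was read as for the MIC (<0.1 OD600).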

Pseudomonas aeruginosa [2] = test: Antibacterial activity against Pseudomonas aeruginosa PAO1 assessed as bacterial growth inhibition incubated for overnight by microbroth dilution method; type: functional
Outline: (§2)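 Broth microdilution in Tryptic Soy Broth. DMSO stocks were diluted in TSB as 2-fold series. Overnight TSB cultures were back-diluted to OD 0.01 and mixed 1:1 with compound. Incubation was overnight at 37 °C. MIC was the lowest concentration without visible growth (<0.1 OD600). DMSO vehicle was checked at equivalent concentrations.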

Klebsiella pneumoniae [3] = test: Antibacterial activity against ESBL Klebsiella pneumoniae NCTC 13368 assessed as bacterial growth inhibition incubated for overnight by microbroth dilution method
Acinetobacter baumannii [4] = test: Synergistic antibacterial activity against Acinetobacter baumannii AYE assessed as bacterial growth inhibition incubated for overnight in presence of PBMN by microbroth dilution method relative to control; type: functional; outline: as §1
Escherichia coli [5] = test: Synergistic antibacterial activity against Escherichia coli NCTC 12923 assessed as bacterial growth inhibition incubated for overnight in presence of PBMN by microbroth dilution method relative to control; type: functional; outline: as §1
Escherichia coli [6] = test: Synergistic antibacterial activity against Escherichia coli NCTC 12923 assessed as fold change in rifampicin MIC at <=0.25 times MIC incubated for overnight by microbroth dilution checkerboard assay relative to rifampicin alone; type: functional
Outline: (§3)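 Checkerboard microdilution under MIC conditions (TSB, overnight, 37 °C). Two-fold series of each agent were combined on one plate before bacteria were added, and single-agent MICs were measured on the same plate. FIC = sum of combination MIC/alone MIC for each agent, taken from the most synergistic well. Three independent repeats, mean ± SD. ≤0.5 was taken as strong synergy and 0.5–<1 as weak.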

Enterococcus faecalis [7] = test: Antibacterial activity against vancomycin sensitive Enterococcus faecalis NCTC 775 assessed as bacterial growth inhibition incubated for overnight by microbroth dilution method
Klebsiella pneumoniae [8] = test: Synergistic antibacterial activity against Klebsiella pneumoniae NCTC 13368 assessed as rifampicin MIC at <=0.25 times MIC incubated for overnight by microbroth dilution checkerboard assay; type: functional; outline: as §3
Klebsiella pneumoniae [9] = test: Antibacterial activity against Klebsiella pneumoniae M6 assessed as bacterial growth inhibition incubated for overnight by microbroth dilution method
Pseudomonas aeruginosa [10] = test: Synergistic antibacterial activity against Pseudomonas aeruginosa NCTC 13437 assessed as fold change in rifampicin MIC at <=0.25 times MIC incubated for overnight by microbroth dilution checkerboard assay relative to rifampicin alone; type: functional
Outline: (§4)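 Checkerboard microdilution in Tryptic Soy Broth, run like the MIC assay. Overnight TSB cultures were back-diluted to OD 0.01 and added 1:1 to the combined two-fold series of both agents, then incubated overnight at 37 °C. Growth/no-growth was called at <0.1 OD600. MICs alone were read on the same plates. FIC index came from the most synergistic well; three independent repeats, mean ± SD.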

Pseudomonas aeruginosa [11] = test: Antibacterial activity against Pseudomonas aeruginosa NCTC 13437 assessed as bacterial growth inhibition incubated for overnight by microbroth dilution method; type: functional; outline: as §2
Escherichia coli [12] = test: Synergistic antibacterial activity against Escherichia coli NCTC 12923 assessed as rifampicin MIC at <=0.25 times MIC incubated for overnight by microbroth dilution checkerboard assay; type: functional; outline: as §3
Staphylococcus aureus [13] = test: Antibacterial activity against methicillin resistant Staphylococcus aureus NCTC 13616 assessed as bacterial growth inhibition incubated for overnight by microbroth dilution method; type: functional
Outline: (§5)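 Microbroth dilution in Tryptic Soy Broth. DMSO stocks were diluted in TSB as 2-fold series. Overnight TSB cultures were back-diluted to OD 0.01 and mixed 1:1 with compound. Incubation was overnight at 37 °C. MIC is the lowest concentration with no visible growth (<0.1 OD600). DMSO at equivalent concentrations was checked.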

Staphylococcus aureus [14] = test: Antibacterial activity against methicillin sensitive Staphylococcus aureus ATCC 9144 assessed as bacterial growth inhibition incubated for overnight by microbroth dilution method; type: functional; outline: as §5
Enterococcus faecium = test: Antibacterial activity against vancomycin resistant Enterococcus faecium NCTC 12204 assessed as bacterial growth inhibition incubated for overnight by microbroth dilution method; type: functional; outline: as §5
Pseudomonas aeruginosa [15] = test: Synergistic antibacterial activity against Pseudomonas aeruginosa PAO1 assessed as bacterial growth inhibition incubated for overnight in presence of […] by microbroth dilution method relative to control; type: functional
Outline: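 Fixed-concentration combination MIC in TSB. The first agent was set in a two-fold dilution series (100 µL/well), then 50 µL/well of the second agent at a fixed concentration was added; PMBN was fixed at 30 µg/mL. Bacteria at OD 0.02 (50 µL) went into 150 µL of compounds, overnight at 37 °C. MIC was the lowest concentration without visible growth (<0.1 OD600).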

Staphylococcus aureus [16] = test: Antibacterial activity against methicillin resistant Staphylococcus aureus USA 300 assessed as bacterial growth inhibition incubated for overnight by microbroth dilution method; type: functional; outline: as §5
Acinetobacter baumannii [17] = test: Antibacterial activity against Acinetobacter baumannii ATCC 17978 assessed as bacterial growth inhibition incubated for overnight by microbroth dilution method; type: functional; outline: as §2
Pseudomonas aeruginosa [18] = test: Synergistic antibacterial activity against Pseudomonas aeruginosa NCTC 13437 assessed as rifampicin MIC at <=0.25 times MIC incubated for overnight by microbroth dilution checkerboard assay; type: functional; outline: as §4
Staphylococcus aureus [19] = test: Antibacterial activity against methicillin sensitive Staphylococcus aureus 1199B assessed as bacterial growth inhibition incubated for overnight by microbroth dilution method; type: functional; outline: as §5
Acinetobacter baumannii [20] = test: Synergistic antibacterial activity against Acinetobacter baumannii AYE assessed as rifampicin MIC at <=0.25 times MIC incubated for overnight by microbroth dilution checkerboard assay; type: functional; outline: as §3
Pseudomonas aeruginosa [21] = test: Synergistic antibacterial activity against Pseudomonas aeruginosa PAO1 assessed as rifampicin MIC at <=0.25 times MIC incubated for overnight by microbroth dilution checkerboard assay; type: functional; outline: as §4
Enterococcus faecalis [22] = test: Antibacterial activity against vancomycin resistant Enterococcus faecalis NCTC 12201 assessed as bacterial growth inhibition incubated for overnight by microbroth dilution method; type: functional; outline: as §5
Klebsiella pneumoniae [23] = test: Synergistic antibacterial activity against Klebsiella pneumoniae NCTC 13368 assessed as bacterial growth inhibition incubated for overnight in presence of PBMN by microbroth dilution method relative to control; type: functional; outline: as §1
Klebsiella pneumoniae [24] = test: Synergistic antibacterial activity against Klebsiella pneumoniae NCTC 13368 assessed as fold change in rifampicin MIC at <=0.25 times MIC incubated for overnight by microbroth dilution checkerboard assay relative to rifampicin alone; type: functional
Outline: (§6)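 Checkerboard run under the MIC conditions (TSB, overnight, 37 °C). Antibiotic and lipoguanidine 2-fold series were combined on one plate before bacteria were added. Growth/no-growth was scored as for the MIC (<0.1 OD600). Single-agent MICs were measured on the same plates. Three independent repeats were done.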

Acinetobacter baumannii [25] = test: Synergistic antibacterial activity against Acinetobacter baumannii AYE assessed as fold change in rifampicin MIC at <=0.25 times MIC incubated for overnight by microbroth dilution checkerboard assay relative to rifampicin alone; type: functional; outline: as §3
Escherichia coli [26] = test: Antibacterial activity against Escherichia coli NCTC 12923 assessed as bacterial growth inhibition incubated for overnight by microbroth dilution method; type: functional; outline: as §2
Pseudomonas aeruginosa [27] = test: Synergistic antibacterial activity against Pseudomonas aeruginosa PAO1 assessed as fold change in rifampicin MIC at <=0.25 times MIC incubated for overnight by microbroth dilution checkerboard assay relative to rifampicin alone; type: functional; outline: as §4
Acinetobacter baumannii [28] = test: Synergistic antibacterial activity against Acinetobacter baumannii ATCC 17978 assessed as fold change in rifampicin MIC at <=0.25 times MIC incubated for overnight by microbroth dilution checkerboard assay relative to rifampicin alone; type: functional; outline: as §3
Klebsiella pneumoniae [29] = test: Synergistic antibacterial activity against […] Klebsiella pneumoniae M6 assessed as rifampicin MIC at <=0.25 times MIC incubated for overnight by microbroth dilution checkerboard assay; type: functional; outline: as §6
Acinetobacter baumannii [30] = test: Synergistic antibacterial activity against Acinetobacter baumannii ATCC 17978 assessed as bacterial growth inhibition incubated for overnight in presence of PBMN by microbroth dilution method relative to control; type: functional; outline: as §1
Klebsiella pneumoniae [31] = test: Synergistic antibacterial activity against Klebsiella pneumoniae M6 assessed as bacterial growth inhibition incubated for overnight in presence of PBMN by microbroth dilution method relative to control; type: functional; outline: as §1
Acinetobacter baumannii [32] = test: Antibacterial activity against Acinetobacter baumannii AYE assessed as bacterial growth inhibition incubated for overnight by microbroth dilution method; type: functional; outline: as §2
Acinetobacter baumannii [33] = test: Synergistic antibacterial activity against Acinetobacter baumannii ATCC 17978 assessed as rifampicin MIC at <=0.25 times MIC incubated for overnight by microbroth dilution checkerboard assay; type: functional; outline: as §3

CCCCC/C=C\C/C=C\CCCCCCCCNC(=N)NCCCCCCCCNC(=N)N
inhibition (INH) (Pseudomonas aeruginosa [1]): <20% | MIC (Pseudomonas aeruginosa [2]): > 128 µg/mL | MIC (Klebsiella pneumoniae [3]): 32 µg/mL (≈ 67.1 µM) | inhibition (INH) (Acinetobacter baumannii [4]): <20% | inhibition (INH) (Escherichia coli [5]): <20% | fold change (FC) (Escherichia coli [6]): 0 | MIC (Enterococcus faecalis [7]): 4 µg/mL (≈ 8.39 µM) | MIC (Klebsiella pneumoniae [8]): 8 µg/mL | MIC (Klebsiella pneumoniae [9]): 16 µg/mL (≈ 33.6 µM) | fold change (FC) (Pseudomonas aeruginosa [10]): 0 | MIC (Pseudomonas aeruginosa [11]): > 128 µg/mL | MIC (Escherichia coli [12]): 8 µg/mL | MIC (Staphylococcus aureus [13]): 4 µg/mL (≈ 8.39 µM) | MIC (Staphylococcus aureus [14]): 2 µg/mL (≈ 4.19 µM) | MIC (Enterococcus faecium): 2 µg/mL (≈ 4.19 µM) | inhibition (INH) (Pseudomonas aeruginosa [15]): <20% | MIC (Staphylococcus aureus [16]): 2 µg/mL (≈ 4.19 µM) | MIC (Acinetobacter baumannii [17]): 4 µg/mL (≈ 8.39 µM) | MIC (Pseudomonas aeruginosa [18]): 16 µg/mL | MIC (Staphylococcus aureus [19]): 2 µg/mL (≈ 4.19 µM) | MIC (Acinetobacter baumannii [20]): 1 µg/mL | MIC (Pseudomonas aeruginosa [21]): 16 µg/mL | MIC (Enterococcus faecalis [22]): 4 µg/mL (≈ 8.39 µM) | inhibition (INH) (Klebsiella pneumoniae [23]): <20% | fold change (FC) (Klebsiella pneumoniae [24]): >=4 | fold change (FC) (Acinetobacter baumannii [25]): >=4 | MIC (Escherichia coli [26]): 8 µg/mL (≈ 16.8 µM) | fold change (FC) (Pseudomonas aeruginosa [27]): 0 | fold change (FC) (Acinetobacter baumannii [28]): >=4 | MIC (Klebsiella pneumoniae [29]): 0.5 µg/mL | inhibition (INH) (Acinetobacter baumannii [30]): <20% | inhibition (INH) (Klebsiella pneumoniae [31]): <20% | MIC (Acinetobacter baumannii [32]): 16 µg/mL (≈ 33.6 µM) | MIC (Acinetobacter baumannii [33]): 1 µg/mL

CCCCC/C=C\C/C=C\CCCCCCCCNC(=N)NCCCCCCCCN
inhibition (INH) (Pseudomonas aeruginosa [1]): <20% | MIC (Pseudomonas aeruginosa [2]): > 128 µg/mL | MIC (Klebsiella pneumoniae [3]): 32 µg/mL (≈ 73.6 µM) | inhibition (INH) (Acinetobacter baumannii [4]): <20% | inhibition (INH) (Escherichia coli [5]): <20% | fold change (FC) (Escherichia coli [6]): 0 | MIC (Enterococcus faecalis [7]): 8 µg/mL (≈ 18.4 µM) | MIC (Klebsiella pneumoniae [8]): 8 µg/mL | MIC (Klebsiella pneumoniae [9]): 16 µg/mL (≈ 36.8 µM) | fold change (FC) (Pseudomonas aeruginosa [10]): 0 | MIC (Pseudomonas aeruginosa [11]): > 128 µg/mL | MIC (Escherichia coli [12]): 8 µg/mL | MIC (Staphylococcus aureus [13]): 4 µg/mL (≈ 9.2 µM) | MIC (Staphylococcus aureus [14]): 2 µg/mL (≈ 4.6 µM) | MIC (Enterococcus faecium): 4 µg/mL (≈ 9.2 µM) | inhibition (INH) (Pseudomonas aeruginosa [15]): <20% | MIC (Staphylococcus aureus [16]): 2 µg/mL (≈ 4.6 µM) | MIC (Acinetobacter baumannii [17]): 8 µg/mL (≈ 18.4 µM) | MIC (Pseudomonas aeruginosa [18]): 16 µg/mL | MIC (Staphylococcus aureus [19]): 4 µg/mL (≈ 9.2 µM) | MIC (Acinetobacter baumannii [20]): 2 µg/mL | MIC (Pseudomonas aeruginosa [21]): 16 µg/mL | MIC (Enterococcus faecalis [22]): 4 µg/mL (≈ 9.2 µM) | inhibition (INH) (Klebsiella pneumoniae [23]): <20% | fold change (FC) (Klebsiella pneumoniae [24]): >=4 | fold change (FC) (Acinetobacter baumannii [25]): >=4 | MIC (Escherichia coli [26]): 8 µg/mL (≈ 18.4 µM) | fold change (FC) (Pseudomonas aeruginosa [27]): 0 | fold change (FC) (Acinetobacter baumannii [28]): 0 | MIC (Klebsiella pneumoniae [29]): 4 µg/mL | inhibition (INH) (Acinetobacter baumannii [30]): <20% | inhibition (INH) (Klebsiella pneumoniae [31]): <20% | MIC (Acinetobacter baumannii [32]): 16 µg/mL (≈ 36.8 µM) | MIC (Acinetobacter baumannii [33]): ≤ 0.125 µg/mL
